Key:
[1] = melting temperature; fluorescence melt of hairpins on a sequencing array, two-state fit, raised by 9.35 °C to match UV melts; details: sodium 0.088 M
In short: (§1)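 To match UV melts, fitted temperatures were raised by 9.35 °C. These fits were bootstrapped two-state models that gave melting temperature and folding enthalpy, combined by inverse variance over four replicates. The input was normalised Cy3 fluorescence of library hairpins with annealed Cy3 and quencher oligos on a sequenced MiSeq flow cell, imaged in 50 mM Na-HEPES pH 8.0, 25 mM NaCl in 2.5 °C steps up to 60 °C.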

[2] = folding enthalpy; higher = less favourable; fluorescence melt of hairpins on a sequencing array, two-state fit; details: sodium 0.088 M
In short: as §1

Row | Sequence | Tm [1] [°C] | folding enthalpy [2] [kcal/mol]
1 | GGATCCGAAAGGAGATCC ((((((....)))..))) | 44.8 | -24
2 | GCAGTCGAAAGACGCTGC ((((((....)))..))) | 55.6 | -21.6
3 | GACCAACGAAAGTTCGTC (((.(((....))).))) | 34.9 | -24.4
4 | GGGCACGAAAGTGACCCC ((((((....)))..))) | 68.5 | -10.3
5 | GATCAATCGGTTGATC ((((((....)))))) | 44.4 | -42
6 | GGTGGTGCGAAAGCAACC (((..(((....)))))) | 53.3 | -15.4
7 | GTAGTTGAAAAACTAC ((((((....)))))) | 48.9 | -30.9
8 | GATCATTCGGATGATC ((((((....)))))) | 48.1 | -35.5
9 | CGGGTGAAAACCCG (((((....))))) | 68.6 | -28.9
10 | GAAATCCCGAAAGGGTTC (((..(((....)))))) | 26.2 | -9.79
11 | GTCCATCCGAAAGGAGAC (((..(((....)))))) | 24.8 | -14.8
12 | GTAGCTGGAAACAGCTAC (((((((....))))))) | 66 | -39
13 | GATCCGCGACGGATC ((((((...)))))) | 57.9 | -39
14 | GCATGGCGAAAGCCTCGC ((..(((....)))..)) | 43.7 | -13.4
15 | GTCGGCGAAAGCCGTGAC ((((((....)))..))) | 41.1 | -8.14
16 | GAGGCGGCGAAAGCCCTC (((..(((....)))))) | 43.1 | -11
17 | GCCCAGCGAAAGCCCGGC (((..((....))..))) | 47.1 | -15.6
18 | GATCCTACAGAGGATC ((((((....)))))) | 50.4 | -29.6
19 | GATCGTAACACGATC ((((((...)))))) | 57.5 | -37.4
20 | CGAGCGGAAACGCCGTCG ((((((....)))..))) | 55 | -15.5
21 | GATCTGTATTCAGATC ((((((....)))))) | 50.4 | -36.3
22 | ACACTGAAAAGTGT (((((....))))) | 47.4 | -23.4
23 | GCCGAGCGAAAGCCTGGC (((..((....))..))) | 62.6 | -17

Row | Sequence | Tm [1] [°C] | folding enthalpy [2] [kcal/mol]
24 | GTCCTGCGAAAGCAGAC (((.(((....)))))) | 47.4 | -12.1
25 | GTATCCGGAAACGGGTAC (((.(((....))).))) | 51.3 | -42.2
26 | GATGCCGAAAGGCGCATC ((((((....)))..))) | 32.6 | -9.01
27 | GGCTACGAAAGTAACGCC ((((((....)))..))) | 46.1 | -22.8
28 | GTTGATCGAAAGATTAAC (((.(((....))).))) | 44.8 | -30.6
29 | CGACACGGAAACGTTCG (((.(((....)))))) | 42 | -35
30 | GGCTACGGAAACGTGGTC (.(.(((....))).).) | 42 | -27.8
31 | GCTATTGGAAACAATGGC ((.((((....)))).)) | 45.7 | -36.1
32 | GTACTGAAAAGTAC (((((....))))) | 46.8 | -20.8
33 | GTTCACCGAAAGGTAAC (((.(((....)))))) | 36.3 | -16.3
34 | GGGAAAGGAAACTTTTCC ((.((((....)))).)) | 40.6 | -27
35 | GGACAAGGAAACTTGTCC (((((((....))))))) | 61 | -45
36 | GCCCAGGGAAACTTGGGC (((((.(....).))))) | 56.5 | -36.8
37 | GTTCGACGAAAGTCAAC (((.(((....)))))) | 36.8 | -15.8
38 | GAGGGCGAAAGCCTCTC ((((((....))).))) | 53.2 | -16.1
39 | GATTACGAAAGTAAGATC ((((((....)))..))) | 39 | -16.2
40 | GATCGTAGGGACGATC ((((((....)))))) | 56 | -31.6
41 | GCGTACCGACGC ((((....)))) | 50.9 | -22.5
42 | GGGCCAGGAAACTGGTCC ((.((((....)))).)) | 61.9 | -35
43 | GAATGTGGAAACATATTC ((((.((....)).)))) | 35.1 | -33.2
44 | GGGAAGCGAAAGCTACCC (((.(((....))).))) | 59.3 | -30.7
45 | GTAAGACGAAAGTCATAC (((.(((....))).))) | 39.1 | -20.6
46 | GGCCACCGAAAGGTCGCC (((.(((....))).))) | 53.3 | -49.2

Row | Sequence | Tm [1] [°C] | folding enthalpy [2] [kcal/mol]
47 | GATACCGGAAACGGTGTC ((.((((....)))).)) | 52.1 | -28.8
48 | GCAATCGGAAACAATTGC (((((.(....).))))) | 38 | -27.9
49 | GATGCAGGAAACTGTGTC ((..(((....)))..)) | 35.5 | -27.1
50 | GATCTACCCGTAGATC ((((((....)))))) | 50.8 | -42.1
51 | GATCTTCTTTAAGATC ((((((....)))))) | 43.3 | -38
52 | GGTGATGGAAACATCGTC (..((((....))))..) | 32.9 | -18.1
53 | GCAGAGCGAAAGCGTTGC (((..((....))..))) | 62 | -19.4
54 | GATCATGGGAATGATC ((((((....)))))) | 51.8 | -36.8
55 | GAGAAACGAAAGTTGCTC (((.(((....))).))) | 48.8 | -28
56 | GGGACTGGAAACGGTCTC (.(((.(....).))).) | 37.4 | -23.1
57 | GCACACGGAAACGTATGC (((.(((....))).))) | 45.2 | -28
58 | GATCTGTGGCCAGATC ((((((....)))))) | 50.4 | -33.9
59 | GGGAGCACGAAAGTGCCC (((..(((....)))))) | 59.1 | -10.6
60 | GGTTTCGAAAGAATTACC ((((((....)))..))) | 27.9 | -14.2
61 | GCTCTTCGAAAGAATAGC (((.(((....))).))) | 38.5 | -30.7
62 | GATCCAAAATGGATC ((((((...)))))) | 48.9 | -31.5
63 | GATCGGATGCCCGATC ((((((....)))))) | 55.5 | -27
64 | GATCAATTTTTTGATC ((((((....)))))) | 47.3 | -35.1
65 | GACGAACGAAAGTTGTC (((.(((....)))))) | 44.9 | -25.8
66 | GATTAAGGAAACTTAGTC ((.((((....)))).)) | 28 | -12.6
67 | CGATGCGGAAACGCGTCG (((.(((....))).))) | 62.1 | -47.4
68 | GATCTAGACTAGATC ((((((...)))))) | 40.8 | -36.6
69 | GACACGGGAAACTGTGTC (((((.(....).))))) | 53.5 | -42.2

Row | Sequence | Tm [1] [°C] | folding enthalpy [2] [kcal/mol]
70 | GATCTTAACTAAGATC ((((((....)))))) | 44 | -32.5
71 | GCCCTCGGAAACGAGAGC ((.((((....)))).)) | 49.1 | -27.2
72 | GATCTGGAACAGATC ((((((...)))))) | 58.8 | -37.7
73 | GAAAGTGGAAACACTTTC (((((((....))))))) | 56.8 | -36.1
74 | GCACGGGGAAACCCGTAC (.(((((....))))).) | 41.7 | -13.2
75 | GTGTCTCGAAAGAGCAC (((.(((....)))))) | 52.2 | -33.4
76 | GGGATCGAAAGATAACCC ((((((....)))..))) | 34.9 | -19.4
77 | GCAGTGCGAAAGCTCAGC ((.(.((....)).).)) | 49.2 | -14.7
78 | GCTATGCGAAAGCACCGC ((..(((....)))..)) | 31.9 | -8.22
79 | GTAAAGGCGAAAGCCTAC (((..(((....)))))) | 35 | -10
80 | GGCCACGAAAGTGCAGCC ((((((....)))..))) | 49.9 | -19.9
81 | GGTCCCGAAAGGGCGACC ((((((....)))..))) | 46 | -14.3
82 | GTTGTATCGAAAGATAAC (((..(((....)))))) | 37.1 | -27.3
83 | GCTTACGAAAGTATCAGC ((((((....)))..))) | 33.1 | -14.2
84 | GACGCGCCGAAAGGCGTC (((..(((....)))))) | 37.7 | -6.51
85 | GTTACCGAAAGGTAGAAC ((((((....)))..))) | 29.3 | -10.1
86 | GTGTGTGGAAACATGCAC (((..((....))..))) | 43.3 | -27.4
87 | GATCATTCCTATGATC ((((((....)))))) | 49.7 | -31.5
88 | GAGGAGGAAACTCCTC ((((((....)))))) | 55.9 | -31.2
89 | GCCTTGGGAAACCAAGGC (((((((....))))))) | 68.8 | -44.1
90 | GCTGCCTCGAAAGAGAGC (((..(((....)))))) | 42.3 | -14
91 | GCATCGGGAAACCAATGC ((((.((....)).)))) | 42.2 | -29
92 | ACCTAGAAATAGGT (((((....))))) | 36.8 | -11.8

Reference: the array DNA melting data of Ke et al. (doi:10.1101/2024.01.08.574731)
